Published values pooled from the literature.
Lines come from different studies, so protocols differ.

Structure (SMILES)	target or system	test	system	conditions	quantity	result
Cc1cc(/C=C/C#N)cc(C)c1Nc1ccnc(Nc2ccc(C#N)cc2)n1	SUNE1	cell growth or viability, MTT		48 h	IC50	19.1 µM
NNC(=O)c1ccncc1	Mycolicibacterium smegmatis	microbial growth, broth dilution	ATCC700084		MIC	117 µM
Cc1c(C(=O)O)ccc2c3n(nc12)[C@@H]1[C@H](C3)N(CC2CC2)[C@@]2(C(=O)Nc3cc(Cl)ccc32)[C@H]1c1cccc(Cl)c1F	UACC-812	cell growth or viability			GI50	0.00119 µM
COc1cccc(/C=N/N2C(=O)c3ccccc3NC2c2cccc(OC)c2O)c1O (stereo not shown)	Mycolicibacterium smegmatis	microbial growth, broth dilution	ATCC700084	72 h	MIC	> 256 µg/mL
COC1=CC(=O)c2ccccc2C1=O	Candida tropicalis	microbial growth, broth dilution	ATCC13803	24 h	MIC	12.5 µg/mL
COc1cc(Cc2cnc(N)nc2N)cc(OC)c1OC	Toxoplasma gondii	parasite growth, fluorescence	HS27	96 h, intracellular	IC50	11.8 µg/mL
C[C@@H]1[C@H](O)[C@@H](C)/C=C/C=C/C=C/C=C/C=C/C=C/C=C/[C@H](O[C@@H]2O[C@H](C)[C@@H](O)[C@H](N)[C@@H]2O)C[C@@H]2O[C@](O)(C[C@@H](O)C[C@@H](O)[C@H](O)CC[C@@H](O)C[C@@H](O)CC(=O)O[C@H]1C)C[C@H](O)[C@H]2C(=O)O	Candida tropicalis	microbial growth, broth dilution	ATCC13803	24 h	MIC	4 µg/mL
C=CC(=O)NC1CCN(c2ncc3ncnc(Nc4ccc(Oc5ccc6c(c5)ncn6C)c(C)c4)c3n2)CC1	Panc1005	cell growth or viability			EC50	0.0396 µM
COc1cc2nc(N3CCN(C(=O)C4COc5ccccc5O4)CC3)nc(N)c2cc1OC (stereo not shown)	SUNE1	cell growth or viability, MTT		48 h	IC50	8.89 µM
CC(=O)N1N=C(c2ccc(NS(=O)(=O)c3ccc4oc(=O)ccc4c3)cc2)CC1c1ccc(Br)cc1 (stereo not shown)	Toxoplasma gondii	parasite growth, fluorescence	HS27	96 h, intracellular	IC50	< 3.91 µg/mL
